# Measurements: ChEMBL document CHEMBL1158697, “Synthesis and biological evaluation of a natural ester sintenin and its synthetic analogues” (J Nat Prod, 2005)
# What was measured:
# CNE = assay: Cytotoxicity against human CNE cells after 72 hrs by MTT assay; format: functional, cell-based
# In short: (§1)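 Cells allowed to attach as monolayers, then exposed to compounds at various concentrations in culture medium for 72 h; controls got deionized water (compound stock solvent). MTT added ([…]) for 3 h, supernatant removed, cells dissolved in DMSO, absorbance at 570 nm. CC50 = concentration reducing MTT signal 50% versus untreated controls.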
# KB = assay: Cytotoxicity against human KB cells after 72 hrs by MTT assay; format: functional, cell-based; in short: as §1
# [1] = Cytotoxicity against human Bel7404 cells after 72 hrs by MTT assay; format: functional, cell-based; settings: BEL-7404, 72 h; in short: as §1
# A549 = assay: Cytotoxicity against human A549 cells after 72 hrs by MTT assay; format: functional, cell-based; settings: A549, 72 h; in short: as §1
# HeLa = assay: Cytotoxicity against human HeLa cells after 72 hrs by MTT assay; format: functional, cell-based; in short: as §1
# PC-3 = assay: Cytotoxicity against human PC3 cells after 72 hrs by MTT assay; format: functional, cell-based; settings: PC-3, 72 h; in short: as §1
# [2] = Inhibition of alpha glucosidase
# In short: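 α-Glucosidase (25 µL at 0.2 U/mL) with p-nitrophenyl-α-D-glucopyranoside (25 µL of 23.2 mM), sample at various concentrations, in 67 mM phosphate buffer pH 6.8. Reaction stopped with 1 M Na2CO3; p-nitrophenol release read at 405 nm. Blanks lacked enzyme; negative control had buffer instead of sample; acarbose as positive control. Percent inhibition from corrected ODs; IC50 calculated from this.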
compound,measurement,setting,value
COCOc1ccc(/C=C/C(=O)OC/C=C/c2ccccc2)cc1OCOC,IC50,CNE,> 100 µg/mL
same,IC50,KB,202 µM
same,IC50,[1],> 100 µg/mL
same,IC50,A549,> 100 µg/mL
same,IC50,HeLa,> 1000 µM
same,IC50,PC-3,> 1000 µM
O=C(CCc1ccc(O)c(O)c1)OCCCc1ccccc1,IC50,CNE,235 µM
same,IC50,KB,125 µM
same,IC50,[1],> 100 µg/mL
same,IC50,A549,138 µM
same,IC50,[2],73 µM
same,IC50,HeLa,171 µM
same,IC50,PC-3,189 µM
COc1ccc(/C=C/C(=O)OC/C=C/c2ccc(OC)c(OC)c2)cc1,IC50,CNE,> 100 µg/mL
same,IC50,KB,> 100 µg/mL
same,IC50,[1],> 100 µg/mL
same,IC50,A549,> 100 µg/mL
same,IC50,HeLa,167 µM
same,IC50,PC-3,181 µM
O=C(/C=C/c1ccc(O)c(O)c1)OC/C=C/c1ccccc1,IC50,CNE,214 µM
same,IC50,KB,54 µM
same,IC50,[1],91 µM
same,IC50,A549,71 µM
same,IC50,[2],97 µM
same,IC50,HeLa,171 µM
same,IC50,PC-3,123 µM
COCOc1ccc(/C=C/C(=O)OC/C=C/c2ccc(OC)cc2)cc1,IC50,CNE,> 100 µg/mL
same,IC50,KB,> 100 µg/mL
same,IC50,[1],> 100 µg/mL
same,IC50,A549,> 100 µg/mL
same,IC50,HeLa,46 µM
same,IC50,PC-3,226 µM
COc1ccc(/C=C/COC(=O)/C=C/c2ccc([N+](=O)[O-])cc2)cc1OC,IC50,CNE,> 100 µg/mL
same,IC50,KB,165 µM
same,IC50,[1],> 100 µg/mL
same,IC50,A549,> 100 µg/mL
same,IC50,HeLa,> 100 µg/mL
same,IC50,PC-3,212 µM
COc1ccc(CCCOC(=O)CCc2ccc(O)cc2)cc1,IC50,CNE,287 µM
same,IC50,KB,820 µM
same,IC50,[1],108 µM
same,IC50,A549,186 µM
same,IC50,HeLa,> 100 µg/mL
same,IC50,PC-3,283 µM
COc1ccc(/C=C/COC(=O)/C=C/c2cc(OC)c(OC)c(OC)c2)cc1OC,IC50,CNE,> 100 µg/mL
same,IC50,KB,> 100 µg/mL
same,IC50,[1],212 µM
same,IC50,A549,172 µM
same,IC50,HeLa,64 µM
same,IC50,PC-3,80 µM
COc1ccc(/C=C/COC(=O)/C=C/c2ccc(O)cc2)cc1,IC50,CNE,40 µM
same,IC50,KB,143 µM
same,IC50,[1],193 µM
same,IC50,A549,72 µM
same,IC50,HeLa,95 µM
same,IC50,PC-3,88 µM
COc1ccc(CCCOC(=O)CCc2cc(OC)c(OC)c(OC)c2)cc1OC,IC50,CNE,> 100 µg/mL
same,IC50,KB,124 µM
same,IC50,[1],> 100 µg/mL
same,IC50,A549,> 100 µg/mL
same,IC50,HeLa,> 100 µg/mL
same,IC50,PC-3,104 µM
C[C@H]1O[C@H](O[C@H]2[C@H](O)[C@@H](O)[C@@H](O[C@H]3[C@H](O)[C@@H](O)C(O)O[C@@H]3CO)O[C@@H]2CO)[C@H](O)[C@@H](O)[C@@H]1N[C@H]1C=C(CO)[C@@H](O)[C@H](O)[C@H]1O (stereo partly drawn) [ACARBOSE],IC50,[2],680 µM
COc1ccc(/C=C/COC(=O)/C=C/c2ccc(OC)c(OC)c2)cc1OC,IC50,CNE,> 100 µg/mL
same,IC50,KB,133 µM
same,IC50,[1],136 µM
same,IC50,A549,181 µM
same,IC50,HeLa,86.7 µM
same,IC50,PC-3,92 µM
O=C(/C=C/c1ccc(O)cc1)OC/C=C/c1ccccc1,IC50,CNE,162 µM
same,IC50,KB,> 100 µg/mL
same,IC50,[1],> 100 µg/mL
same,IC50,A549,120 µM
same,IC50,[2],65 µM
same,IC50,HeLa,160 µM
same,IC50,PC-3,143 µM
COc1cc(/C=C/COC(=O)/C=C/c2cc(OC)c(OC)c(OC)c2)cc(OC)c1OC,IC50,CNE,50 µM
same,IC50,KB,206 µM
same,IC50,[1],> 100 µg/mL
same,IC50,A549,180 µM
same,IC50,[2],110 µM
same,IC50,HeLa,43 µM
same,IC50,PC-3,189 µM
